Reference: ChEMBL document CHEMBL1124250, “9-Benzyl-6-(dimethylamino)-9H-purines with antirhinovirus activity” (J Med Chem, 1988)
Each block holds one molecule with its values, some of them ahead of it.

Legend:
rhinovirus A1B [1] = assay: In vitro activity against rhinovirus type 1B was determined by plaque inhibition assay; - = Inactive at 50 ug/disk; format: functional, organism-based, Enterovirus
How it was run: (§1)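 Rhinovirus 1B plaque inhibition run on M-HeLa cell monolayers, with compound applied on disks at 50 µg/disk. Compounds active or slightly active at this level went on to a plaque reduction assay for the 50% inhibitory concentration.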

rhinovirus A1B [2] = assay: In vitro activity against Rhinovirus type 1B by plaque inhibition assay.; format: functional, organism-based, Enterovirus; conditions: Rhinovirus A
Enterovirus [3] = assay: Inhibitory concentration measured against Rhinovirus serotype 5; format: functional, organism-based
Enterovirus [4] = assay: Inhibitory concentration measured against Rhinovirus serotype 15; format: functional, organism-based
Enterovirus [5] = assay: Inhibitory concentration measured against Rhinovirus serotype 16; format: functional, organism-based
Enterovirus [6] = assay: Inhibitory concentration measured against Rhinovirus serotype 1B; format: functional, organism-based
Enterovirus [7] = assay: Inhibitory concentration measured against Rhinovirus serotype 13; format: functional, organism-based
Enterovirus [8] = assay: Percent inhibition of plaque formation of Rhinovirus serotype 8 was measured at 4 uM of the compound; format: functional
Enterovirus [9] = assay: Inhibitory concentration measured against Rhinovirus serotype 30; format: functional, organism-based
Enterovirus [10] = assay: Inhibitory concentration measured against Rhinovirus serotype 21; format: functional, organism-based
Enterovirus [11] = assay: Inhibitory concentration measured against Rhinovirus serotype 3; format: functional, organism-based
Enterovirus [12] = assay: Percent inhibition of plaque formation of Rhinovirus serotype 18 was measured at 4 uM of the compound; format: functional
Enterovirus [13] = assay: Inhibitory concentration measured against Rhinovirus serotype 14; format: functional, organism-based
Enterovirus [14] = assay: Inhibitory concentration measured against Rhinovirus serotype 2; format: functional, organism-based
Enterovirus [15] = assay: Inhibitory concentration measured against Rhinovirus serotype 4; format: functional, organism-based
Enterovirus [16] = assay: Inhibitory concentration measured against Rhinovirus serotype 9; format: functional, organism-based
Enterovirus [17] = assay: Inhibitory concentration measured against Rhinovirus serotype 31; format: functional, organism-based
Enterovirus [18] = assay: Inhibitory concentration measured against Rhinovirus serotype 19; format: functional, organism-based
Enterovirus [19] = assay: Inhibitory concentration measured against Rhinovirus serotype 12; format: functional, organism-based
Enterovirus [20] = assay: Inhibitory concentration measured against Rhinovirus serotype 29; format: functional, organism-based
Enterovirus [21] = assay: Inhibitory concentration measured against Rhinovirus serotype 1A; format: functional, organism-based
Enterovirus [22] = assay: Inhibitory concentration measured against Rhinovirus serotype 8; format: functional, organism-based
Enterovirus [23] = assay: Percent inhibition of plaque formation of Rhinovirus serotype 13 was measured at 5 uM of the compound; format: functional
Enterovirus [24] = assay: Percent inhibition of plaque formation of Rhinovirus serotype 15 was measured at 2.5 uM of the compound; format: functional
Enterovirus [25] = assay: Percent inhibition of plaque formation of Rhinovirus serotype 14 was measured at 2.5 uM of the compound; format: functional
Enterovirus [26] = assay: Percent inhibition of plaque formation of Rhinovirus serotype 29 was measured at 2.5 uM of the compound; format: functional
Enterovirus [27] = assay: Percent inhibition of plaque formation of Rhinovirus serotype 18 was measured at 5 uM of the compound; format: functional
Enterovirus [28] = assay: Percent inhibition of plaque formation of Rhinovirus serotype 31 was measured at 2.5 uM of the compound; format: functional
Enterovirus [29] = assay: Inhibitory concentration measured against Rhinovirus serotype 18; format: functional, organism-based
rhinovirus A1B [30] = assay: In vitro activity against rhinovirus type 1B was determined by plaque inhibition assay; Inactive at 50 ug/disk, T=Toxic; format: functional, organism-based, Enterovirus; how it was run: as §1

Structure (SMILES): CN(C)c1ncnc2c1ncn2Cc1ccc(OCc2ccccc2)cc1
- IC50 (rhinovirus A1B [1]): Not Active

Structure (SMILES): COc1ccc(Cn2cnc3c(N(C)C)ncnc32)cc1
- IC50 (rhinovirus A1B [2]): 38 µM

Structure (SMILES): CN(C)c1ncnc2c1ncn2Cc1ccc(N)cc1
- IC50 (rhinovirus A1B [1]): Not Active

Structure (SMILES): CN(C)c1ncnc2c1ncn2Cc1ccc(F)cc1
- IC50 (rhinovirus A1B [1]): Not Active

Structure (SMILES): CN(C)c1nc(Cl)nc2c1ncn2Cc1ccc(C(C)(C)C)cc1
- IC50 (rhinovirus A1B [2]): 0.44 µM

Structure (SMILES): COc1ccc(Cn2cnc3c(N(C)C)nc(Cl)nc32)cc1
- IC50 (rhinovirus A1B [2]): 0.7 µM

Structure (SMILES): CCc1ccc(Cn2cnc3c(N(C)C)nc(Cl)nc32)cc1
- IC50 (Enterovirus [3]): 5.6 µM
- IC50 (Enterovirus [4]): 3.9 µM
- IC50 (Enterovirus [5]): 0.2 µM
- IC50 (Enterovirus [6]): 0.08 µM
- IC50 (Enterovirus [7]): 4.9 µM
- Inhibition (Enterovirus [8]): 30%
- IC50 (Enterovirus [9]): 4 µM
- IC50 (Enterovirus [10]): 8 µM
- IC50 (rhinovirus A1B [2]): 0.08 µM
- IC50 (Enterovirus [11]): 4 µM
- Inhibition (Enterovirus [12]): 42%
- IC50 (Enterovirus [13]): 3.3 µM
- IC50 (Enterovirus [14]): 2.8 µM
- IC50 (Enterovirus [15]): 4 µM
- IC50 (Enterovirus [16]): 0.4 µM
- IC50 (Enterovirus [17]): 3.5 µM
- IC50 (Enterovirus [18]): 4.6 µM
- IC50 (Enterovirus [19]): 7 µM
- IC50 (Enterovirus [20]): 0.3 µM
- IC50 (Enterovirus [21]): 0.5 µM

Structure (SMILES): COc1cccc(Cn2cnc3c(N(C)C)nc(Cl)nc32)c1
- IC50 (rhinovirus A1B [2]): 2 µM

Structure (SMILES): CN(C)c1nc(Cl)nc2c1ncn2Cc1ccccc1
- IC50 (rhinovirus A1B [2]): 0.82 µM

Structure (SMILES): CN(C)c1nc(Cl)nc2c1ncn2Cc1ccc2ccccc2c1
- IC50 (rhinovirus A1B [2]): 1.1 µM

Structure (SMILES): CN(C)c1ncnc2c1ncn2Cc1cccc(NC(=O)C(N)Cc2ccccc2)c1 (configuration not stated)
- IC50 (rhinovirus A1B [2]): 17 µM

Structure (SMILES): CN(C)c1nc(Cl)nc2c1ncn2Cc1ccc(Cl)cc1
- IC50 (Enterovirus [3]): 5.2 µM
- IC50 (Enterovirus [22]): 4.5 µM
- Inhibition (Enterovirus [23]): 12%
- Inhibition (Enterovirus [24]): 40%
- IC50 (Enterovirus [6]): 0.12 µM
- Inhibition (Enterovirus [25]): 32%
- Inhibition (Enterovirus [26]): 31%
- Inhibition (Enterovirus [27]): 35%
- IC50 (Enterovirus [9]): > 2.5 µM
- IC50 (Enterovirus [10]): > 5 µM
- IC50 (rhinovirus A1B [2]): 0.12 µM
- IC50 (Enterovirus [11]): 3.1 µM
- IC50 (Enterovirus [14]): 2.5 µM
- IC50 (Enterovirus [15]): > 2.5 µM
- IC50 (Enterovirus [16]): 2.1 µM
- Inhibition (Enterovirus [28]): 42%
- IC50 (Enterovirus [18]): > 5 µM
- IC50 (Enterovirus [19]): 5.4 µM
- IC50 (Enterovirus [21]): 3 µM

Structure (SMILES): CN(C)c1nc(Cl)nc2c1ncn2Cc1cccc(N)c1
- IC50 (rhinovirus A1B [2]): 13 µM

Structure (SMILES): Cc1ccc(Cn2cnc3c(N(C)C)nc(Cl)nc32)cc1
- IC50 (Enterovirus [3]): 6.2 µM
- IC50 (Enterovirus [22]): 13 µM
- IC50 (Enterovirus [4]): 3.5 µM
- IC50 (Enterovirus [5]): 1 µM
- IC50 (Enterovirus [29]): 4 µM
- IC50 (Enterovirus [6]): 0.08 µM
- IC50 (Enterovirus [7]): 2.3 µM
- IC50 (Enterovirus [10]): 5.6 µM
- IC50 (rhinovirus A1B [2]): 0.08 µM
- IC50 (Enterovirus [11]): 7.2 µM
- IC50 (Enterovirus [13]): 7 µM
- IC50 (Enterovirus [14]): 11 µM
- IC50 (Enterovirus [15]): 4.6 µM
- IC50 (Enterovirus [16]): 2 µM
- IC50 (Enterovirus [17]): 1.6 µM
- IC50 (Enterovirus [18]): 14 µM
- IC50 (Enterovirus [19]): 5.4 µM
- IC50 (Enterovirus [20]): > 5 µM
- IC50 (Enterovirus [21]): 0.12 µM

Structure (SMILES): CN(C)c1ncnc2c1ncn2Cc1ccc(Cl)c(Cl)c1
- IC50 (rhinovirus A1B [2]): 2.5 µM

Structure (SMILES): CN(C)c1nc(Cl)nc2c1ncn2Cc1ccc(N)cc1
- IC50 (rhinovirus A1B [2]): 0.3 µM

Structure (SMILES): CN(C)c1nc(Cl)nc2c1ncn2Cc1ccc(Cl)c(Cl)c1
- IC50 (rhinovirus A1B [2]): 0.32 µM

Structure (SMILES): CN(C)c1nc(Cl)nc2c1ncn2Cc1ccc([N+](=O)[O-])cc1
- IC50 (rhinovirus A1B [2]): 0.51 µM

Structure (SMILES): CN(C)c1ncnc2c1ncn2Cc1cccc(OCc2ccccc2)c1
- IC50 (rhinovirus A1B [2]): 13 µM

Structure (SMILES): CN(C)c1nc(Cl)nc2c1ncn2Cc1cccc(OCc2ccccc2)c1
- IC50 (rhinovirus A1B [30]): Toxic

Structure (SMILES): CN(C)c1ncnc2c1ncn2Cc1cc(Cl)cc(Cl)c1
- IC50 (rhinovirus A1B [2]): 4.6 µM

Structure (SMILES): CC(C)c1ccc(Cn2cnc3c(N(C)C)nc(Cl)nc32)cc1
- IC50 (Enterovirus [3]): 8 µM
- IC50 (Enterovirus [22]): 6 µM
- IC50 (Enterovirus [4]): 4.5 µM
- IC50 (Enterovirus [5]): 0.2 µM
- IC50 (Enterovirus [29]): 4.3 µM
- IC50 (Enterovirus [6]): 0.07 µM
- IC50 (Enterovirus [7]): 5.8 µM
- IC50 (Enterovirus [9]): 8 µM
- IC50 (rhinovirus A1B [2]): 0.07 µM
- IC50 (Enterovirus [11]): 7 µM
- IC50 (Enterovirus [13]): 5.9 µM
- IC50 (Enterovirus [14]): 1.2 µM
- IC50 (Enterovirus [15]): 6.1 µM
- IC50 (Enterovirus [16]): < 1 µM
- IC50 (Enterovirus [17]): 4 µM
- IC50 (Enterovirus [18]): 7 µM
- IC50 (Enterovirus [19]): 3.4 µM
- IC50 (Enterovirus [20]): 0.5 µM
- IC50 (Enterovirus [21]): < 1 µM

Structure (SMILES): CN(C)c1nc(Cl)nc2c1ncn2Cc1cccc(I)c1
- IC50 (rhinovirus A1B [2]): 0.36 µM

Structure (SMILES): CN(C)c1nc(Cl)nc2c1ncn2Cc1cccc(Cl)c1
- IC50 (rhinovirus A1B [2]): 0.59 µM

Structure (SMILES): CN(C)c1ncnc2c1ncn2Cc1ccc(Cl)cc1
- IC50 (rhinovirus A1B [2]): > 25 µM

Structure (SMILES): CN(C)c1ncnc2c1ncn2Cc1ccc(C#N)cc1
- IC50 (rhinovirus A1B [1]): Not Active

Structure (SMILES): CC(=O)Nc1ccc(Cn2cnc3c(N(C)C)ncnc32)cc1
- IC50 (rhinovirus A1B [1]): Not Active

Structure (SMILES): CN(C)c1ncnc2c1ncn2Cc1ccc([N+](=O)[O-])cc1
- IC50 (rhinovirus A1B [1]): Not Active

Structure (SMILES): CN(C)c1ncnc2c1ncn2Cc1ccc(O)cc1
- IC50 (rhinovirus A1B [2]): 34 µM

Structure (SMILES): CC(C)S(=O)(=O)n1c(N)nc2ccc(/C(=N/O)c3ccccc3)cc21 [ENVIROXIME]
- IC50 (rhinovirus A1B [2]): 0.04 µM

Now from value to molecule:

- IC50 (rhinovirus A1B [2]): 6.7 µM
Structure (SMILES): CN(C)c1ncnc2c1ncn2Cc1cccc(I)c1

- IC50 (rhinovirus A1B [1]): Not Active
Structure (SMILES): CN(C)c1ncnc2c1ncn2Cc1cccc([N+](=O)[O-])c1

- IC50 (rhinovirus A1B [2]): 30.5 µM
Structure (SMILES): CN(C)c1ncnc2c1ncn2Cc1cccc(Cl)c1

- IC50 (rhinovirus A1B [2]): 8.6 µM
Structure (SMILES): Cc1ccc(Cn2cnc3c(N(C)C)ncnc32)cc1

- IC50 (rhinovirus A1B [2]): 0.6 µM
Structure (SMILES): Cc1cccc(Cn2cnc3c(N(C)C)nc(Cl)nc32)c1

- IC50 (rhinovirus A1B [2]): 33 µM
Structure (SMILES): CN(C)c1ncnc2c1ncn2Cc1ccccc1

- IC50 (rhinovirus A1B [2]): 23 µM
Structure (SMILES): CN(C)c1ncnc2c1ncn2Cc1cccc(F)c1

- IC50 (rhinovirus A1B [1]): Not Active
Structure (SMILES): CN(C)c1ncnc2c1ncn2Cc1cccc(O)c1

- IC50 (rhinovirus A1B [2]): 50 µM
Structure (SMILES): CN(C)c1ncnc2c1ncn2Cc1cccc(N)c1

- IC50 (rhinovirus A1B [2]): 32 µM
Structure (SMILES): Cc1cccc(Cn2cnc3c(N(C)C)ncnc32)c1

- IC50 (rhinovirus A1B [2]): 19.6 µM
Structure (SMILES): CN(C)c1ncnc2c1ncn2Cc1cccc(C(F)(F)F)c1

- IC50 (rhinovirus A1B [1]): Not Active
Structure (SMILES): CN(C)c1ncnc2c1ncn2Cc1cccc(C#N)c1

- IC50 (rhinovirus A1B [2]): 14.4 µM
Structure (SMILES): CN(C)c1ncnc2c1ncn2Cc1cccc(Br)c1

- IC50 (rhinovirus A1B [2]): 50 µM
Structure (SMILES): COc1cccc(Cn2cnc3c(N(C)C)ncnc32)c1
